Measurements pooled from the literature.
Compare with care: the assays were run in different laboratories.

SMILES	tested on	assay	test system	conditions	measurement	value
O=C(/C=C/c1cn(Cc2cn(-c3ccnc4cc(Cl)ccc34)nn2)c2ccccc12)c1ccc([N+](=O)[O-])cc1	Plasmodium falciparum	parasite growth, SYBR Green	3D7	5 µM, blood stage	inhibition	3.86%
COC(=O)/C=C/c1nn(CC2CCCC2)c2ncnc(N)c12	FLO-1	cell growth or viability, resazurin		5 days	EC50	> 30 µM
O=C(NO)c1ccc(CNc2nc3cccc(-c4ccc5c(c4)OCO5)n3n2)cc1	COLO 205	cell growth or viability, SRB			GI50	0.63 µM
C=CC(=O)NC1CCN(c2ncc3ncnc(Nc4ccc(Oc5ccc6c(c5)ncn6C)c(C)c4)c3n2)CC1	SW900	cell growth or viability			EC50	0.0463 µM
Nc1ncnc2c1c(/C=C/C(=O)N1CCC(O)CC1)nn2CC1CCCC1	FLO-1	cell growth or viability, resazurin		5 days	EC50	> 30 µM
CCN(CC)CCCC(C)Nc1ccnc2cc(Cl)ccc12 (stereo not drawn)	Plasmodium falciparum	parasite growth, SYBR Green	3D7	25 nM, blood stage	inhibition	52.5%
CNc1ncc2c(/C=C/C(=O)N3CCC(O)CC3)nn(CC3CCCC3)c2n1	FLO-1	cell growth or viability, resazurin		5 days	EC50	> 30 µM
C=C(F)C(=O)N1CCN(c2nc(OC[C@@H]3CCCN3C)nc3c2CCN(c2cccc4cccc(Cl)c24)C3)C[C@@H]1CC#N	KYSE-410	cell growth or viability, ATP luminescence		3D culture	IC50	0.107 µM
CNc1ncc2c(/C=C/C(=O)N3CCC(OC)CC3)nn(CC3CCCO3)c2n1 (stereo not drawn)	FLO-1	cell growth or viability, resazurin		5 days	EC50	> 30 µM
COC1=CC2=[N+](C)CCc3c[nH]c(c32)C1=O	Plasmodium falciparum	parasite growth, SYBR Green	DD2	blood stage	IC50	1.63 µM
O=C(/C=C/c1cn(Cc2cn(-c3ccnc4cc(Cl)ccc34)nn2)c2ccccc12)c1cccc([N+](=O)[O-])c1	Plasmodium falciparum	parasite growth, SYBR Green	3D7	10 µM, blood stage	inhibition	36%
O=C1C=C2NCCc3c[nH]c(c32)C1=O	Plasmodium falciparum	parasite growth, SYBR Green	W2	blood stage	IC50	25 µM
O=C(/C=C/c1cn(Cc2cn(-c3ccnc4cc(Cl)ccc34)nn2)c2ccccc12)c1ccc(F)cc1	Plasmodium falciparum	parasite growth, SYBR Green	3D7	5 µM, blood stage	inhibition	15.8%
Cn1cc2c3c1C(=O)C(NCCc1ccc(O)cc1)=CC3=[N+](C)CC2	Plasmodium falciparum	parasite growth, SYBR Green	DD2	blood stage	IC50	0.0484 µM
CNc1ncc2c(/C=C/C(=O)N3CCCC(OC)C3)nn(Cc3cccc(C)c3)c2n1 (stereo not drawn)	FLO-1	cell growth or viability, resazurin		5 days	EC50	13.8 µM
